In ChEMBL document CHEMBL1145023, “Homology modeling of rat and human cytochrome P450 2D (CYP2D) isoforms and computational rationalization of experimental ligand-binding specificities” (J Med Chem, 2003):

Legend:
Type in all cases: ADME
Cytochrome P450 2D3 = target: T1, Cytochrome P450 2D3 (Rattus norvegicus, UniProt P12938); test: Inhibition of MAMC O-dealkylation mediated by rat Cytochrome P450 2D3 expressed in Saccharomyces cerevisiae
T1 sequence (P12938 whole entry): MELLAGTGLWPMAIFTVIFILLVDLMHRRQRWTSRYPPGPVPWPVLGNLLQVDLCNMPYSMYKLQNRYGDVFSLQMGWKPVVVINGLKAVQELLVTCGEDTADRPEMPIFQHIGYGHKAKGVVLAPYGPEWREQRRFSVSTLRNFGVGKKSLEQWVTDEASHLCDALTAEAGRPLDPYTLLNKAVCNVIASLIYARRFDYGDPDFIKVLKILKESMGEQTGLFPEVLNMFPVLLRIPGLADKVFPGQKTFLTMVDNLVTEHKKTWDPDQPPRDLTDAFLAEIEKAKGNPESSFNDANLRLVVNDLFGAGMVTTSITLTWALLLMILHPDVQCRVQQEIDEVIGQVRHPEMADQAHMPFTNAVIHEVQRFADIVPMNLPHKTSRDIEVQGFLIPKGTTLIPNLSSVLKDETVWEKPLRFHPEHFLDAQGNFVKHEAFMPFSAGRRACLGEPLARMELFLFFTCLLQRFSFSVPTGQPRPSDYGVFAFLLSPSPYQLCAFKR
Procedure, shortened: (§1)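 Rat CYP2D isozymes are singly expressed in S. cerevisiae and used as microsomes in 100 mM phosphate, pH 7.4, at 37 °C. MAMC is 100 μM final, with or without varying inhibitor, after a 5 min preincubation. NADPH-regenerating system is added to start the reaction.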

Cytochrome P450 2D4 = target: T2, Cytochrome P450 2D4 (Rattus norvegicus, UniProt Q64680); test: Inhibition of MAMC O-dealkylation mediated by rat Cytochrome P450 2D4 expressed in Saccharomyces cerevisiae; procedure, shortened: as §1
T2 sequence (Q64680 whole entry): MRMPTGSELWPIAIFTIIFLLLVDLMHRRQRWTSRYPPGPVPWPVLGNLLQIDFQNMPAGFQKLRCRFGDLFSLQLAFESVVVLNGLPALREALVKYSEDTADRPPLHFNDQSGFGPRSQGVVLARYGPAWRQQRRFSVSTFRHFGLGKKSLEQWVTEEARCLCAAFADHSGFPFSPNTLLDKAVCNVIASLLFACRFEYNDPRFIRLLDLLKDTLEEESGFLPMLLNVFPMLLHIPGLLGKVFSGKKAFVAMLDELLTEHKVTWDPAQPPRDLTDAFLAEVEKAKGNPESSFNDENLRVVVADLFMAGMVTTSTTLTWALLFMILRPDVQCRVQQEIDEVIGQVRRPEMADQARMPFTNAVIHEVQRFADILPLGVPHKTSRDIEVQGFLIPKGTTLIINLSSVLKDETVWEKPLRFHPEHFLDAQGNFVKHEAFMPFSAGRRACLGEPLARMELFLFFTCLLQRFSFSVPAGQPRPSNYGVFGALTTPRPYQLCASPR

Cytochrome P450 2D26 = target: T3, Cytochrome P450 2D26 (Rattus norvegicus, UniProt P10634); test: Inhibition of MAMC O-dealkylation mediated by rat Cytochrome P450 2D2 expressed in Saccharomyces cerevisiae; procedure, shortened: as §1
T3 sequence (P10634 whole entry): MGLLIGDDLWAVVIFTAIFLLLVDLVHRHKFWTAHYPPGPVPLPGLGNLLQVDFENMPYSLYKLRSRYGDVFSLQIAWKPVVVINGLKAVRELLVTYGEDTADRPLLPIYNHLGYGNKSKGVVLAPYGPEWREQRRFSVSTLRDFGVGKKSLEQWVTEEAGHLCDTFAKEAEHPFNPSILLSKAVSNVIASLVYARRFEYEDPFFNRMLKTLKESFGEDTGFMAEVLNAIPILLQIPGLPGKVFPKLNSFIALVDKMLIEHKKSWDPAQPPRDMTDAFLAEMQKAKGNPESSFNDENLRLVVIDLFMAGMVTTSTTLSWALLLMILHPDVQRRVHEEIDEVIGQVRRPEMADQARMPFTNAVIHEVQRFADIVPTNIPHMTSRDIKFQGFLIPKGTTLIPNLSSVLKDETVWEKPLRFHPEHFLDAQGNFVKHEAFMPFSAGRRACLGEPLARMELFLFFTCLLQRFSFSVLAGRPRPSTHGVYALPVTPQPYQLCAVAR

Cytochrome P450 2D1 = target: T4, Cytochrome P450 2D1 (Rattus norvegicus, UniProt P10633); test: Inhibition of MAMC O-dealkylation mediated by rat Cytochrome P450 2D1 expressed in Saccharomyces cerevisiae
T4 sequence (P10633 whole entry): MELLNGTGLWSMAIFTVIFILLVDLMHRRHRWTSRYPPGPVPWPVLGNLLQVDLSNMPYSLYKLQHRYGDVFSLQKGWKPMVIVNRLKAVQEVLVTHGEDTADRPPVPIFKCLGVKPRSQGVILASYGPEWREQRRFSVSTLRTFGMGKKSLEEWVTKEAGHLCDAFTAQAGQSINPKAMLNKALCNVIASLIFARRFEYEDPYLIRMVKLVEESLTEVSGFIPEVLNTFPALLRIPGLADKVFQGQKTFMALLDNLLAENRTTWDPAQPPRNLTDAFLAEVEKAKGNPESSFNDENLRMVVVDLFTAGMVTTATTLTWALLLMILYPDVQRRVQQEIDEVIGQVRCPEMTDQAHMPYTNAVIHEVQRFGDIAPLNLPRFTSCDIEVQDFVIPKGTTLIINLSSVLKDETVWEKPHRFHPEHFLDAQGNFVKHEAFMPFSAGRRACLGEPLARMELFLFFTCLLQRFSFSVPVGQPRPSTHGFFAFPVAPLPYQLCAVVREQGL
Procedure, shortened: as §1, with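 “°C. Enzyme concentrations are 52.0 nM (2D1), 3.1 nM (2D2), 3.6 nM (2D3) and 21.9 nM (2D4).” for “°C.”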

Cytochrome P450 2D6 = Cytochrome P450 2D6 (Homo sapiens, UniProt P10635); test: Inhibition of MAMC O-dealkylation mediated by human Cytochrome P450 2D6 expressed in human lymphoblastoid cell line
Sequence of Cytochrome P450 2D6 (P10635 whole entry): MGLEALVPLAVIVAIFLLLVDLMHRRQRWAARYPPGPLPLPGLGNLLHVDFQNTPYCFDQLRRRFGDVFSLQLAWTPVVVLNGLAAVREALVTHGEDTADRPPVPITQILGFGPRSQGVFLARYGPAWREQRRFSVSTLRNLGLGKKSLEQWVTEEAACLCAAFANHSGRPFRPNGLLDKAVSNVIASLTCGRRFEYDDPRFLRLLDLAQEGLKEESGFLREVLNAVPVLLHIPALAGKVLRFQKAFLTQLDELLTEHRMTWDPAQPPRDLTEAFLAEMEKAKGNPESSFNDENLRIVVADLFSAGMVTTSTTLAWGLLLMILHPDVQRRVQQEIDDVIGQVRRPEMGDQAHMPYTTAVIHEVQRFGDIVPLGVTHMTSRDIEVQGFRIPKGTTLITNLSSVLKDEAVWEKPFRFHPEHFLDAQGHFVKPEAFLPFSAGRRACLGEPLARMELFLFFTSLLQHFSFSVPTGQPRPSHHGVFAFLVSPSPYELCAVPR
Procedure, shortened: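 Human CYP2D6 (1 nM) competition run as a microplate-reader fluorescence assay. MAMC is the substrate at 10 μM final, with and without a range of inhibitor concentrations. IC50 is obtained by nonlinear least-squares one-site competition fitting.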

Structure (SMILES) | IC50 (Cytochrome P450 2D3) | IC50 (Cytochrome P450 2D4) | IC50 (Cytochrome P450 2D26) | IC50 (Cytochrome P450 2D1) | IC50 (Cytochrome P450 2D6)
CC(C)NC[C@@H](O)COc1cccc2ccccc12 [DEXPROPRANOLOL] | 155 µM | 117 µM | 0.42 µM | 182 µM | –
COc1ccc2c(CN(C)C)cc(=O)oc2c1 | 862 µM | 1180 µM | 307 µM | 329 µM | 74.2 µM
C=C[C@H]1C[N@@]2CC[C@H]1C[C@H]2[C@H](O)c1ccnc2ccc(OC)cc12 [QUININE] | 12 µM | 1.7 µM | – | 46.5 µM | –
COc1ccc2c(c1)[C@]13CCCC[C@@H]1[C@H](C2)N(C)CC3 [DEXTROMETHORPHAN] | 18.6 µM | 136 µM | 5.6 µM | 264 µM | 1.8 µM
[H]/N=C(/N)N/C(=N/[H])NCCc1ccccc1 [PHENFORMIN] | 1930 µM | 833 µM | 45.4 µM | – | 27 µM
COc1ccc2c3c1O[C@H]1[C@@H](O)C=C[C@H]4[C@@H](C2)N(C)CC[C@@]341 [CODEINE] | 4090 µM | 2220 µM | 238 µM | 1320 µM | –
CC(C)NC[C@H](O)COc1cccc2ccccc12 [LEVOPROPRANOLOL] | 172 µM | 133 µM | 0.35 µM | 571 µM | –
N=C(N)N1CCc2ccccc2C1 [DEBRISOQUIN] | 1750 µM | 747 µM | 107 µM | 529 µM | 23.8 µM
C=C[C@H]1C[N@@]2CC[C@H]1C[C@@H]2[C@@H](O)c1ccnc2ccc(OC)cc12 [QUINIDINE] | 26.9 µM | 47.2 µM | – | 19.9 µM | –
CNCCC=C1c2ccccc2CCc2ccccc21 [NORTRIPTYLINE] | 14.2 µM | 19.3 µM | 1.9 µM | 204 µM | 2.3 µM
